# Active and inactive are the calls of the source. No cut-off for these calls is given here.
# Tests used:
# [1] = biological target: Cathepsin D (Homo sapiens) (UniProt P07339); test: Inhibition of human cathepsin D at 10 uM by enzyme assay
# Summary of the method: (§1)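 Commercial spectrum screen of enzyme assays under standard protocols; percent inhibition tested at 10 μM; IC50 determined for targets showing significant inhibition at that concentration; SEM given where multiple independent determinations.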
# MKN-7 = test: Growth inhibition of human MKN7 cells by SRB assay; type: functional
# Summary of the method: (§2)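 Human cancer cell panel; five concentrations from 10^-4 to 10^-8 M; growth measured by sulforhodamine B colorimetric method; GI50, TGI and LC50 derived from computer-analysed dose-response curves.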
# NCI-H226 = test: Growth inhibition of human NCI-H226 cells by SRB assay; type: functional; summary of the method: as §2
# SK-OV-3 [2] = test: Induction of mitotic arrest in human SKOV3 cells assessed as microtubule disruption at 10 uM after 24 hrs by SDS-PAGE; type: functional, cell-based
# DMS-273 = test: Growth inhibition of human DMS273 cells by SRB assay; type: functional; summary of the method: as §2
# SK-OV-3 [3] = test: Induction of mitotic arrest in human SKOV3 cells assessed as increase in cyclin B1 expression at 10 uM after 24 hrs by Western blot; type: functional, cell-based
# Summary of the method: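 SKOV-3 cells in DMEM/F-12 with 10% fetal calf serum, treated with 10 μM or vehicle (DMSO). Lysates, 50 μg protein, resolved by SDS-PAGE, transferred to PVDF, probed for cyclin B1 or securin with β-actin loading control; ECL detection, bands quantified by phosphorimaging; at least three separate experiments.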
# OVCAR-3 [4] = test: Antitumor activity against human OVCAR-3 cells xenografted in nude mouse assessed as increase in lifespan of organism at 200 mg/kg, ip administered in Q7D x 3 schedule relative to control; type: functional; conditions: route intraperitoneal
# OVCAR-5 = test: Growth inhibition of human OVCAR5 cells by SRB assay; type: functional; summary of the method: as §2
# U-251 = test: Growth inhibition of human U251 cells by SRB assay; type: functional
# Summary of the method: (§3)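 Cancer cell panel; growth measured by sulforhodamine B colorimetric method across five concentrations from 10^-4 to 10^-8 M; GI50, TGI and LC50 derived from computer-analysed dose-response curves.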
# MKN-74 = test: Growth inhibition of human MKN74 cells by SRB assay; type: functional; summary of the method: as §2
# MKN-28 = test: Growth inhibition of human MKN28 cells by SRB assay; type: functional; summary of the method: as §2
# LOX IMVI = test: Growth inhibition of human LOXIMVI cells by SRB assay; type: functional; summary of the method: as §2
# [5] = Growth inhibition of human HBC5 cells by SRB assay; type: functional; summary of the method: as §2
# [6] = Half life in CD1 mouse at 10 mg/kg, ip; type: ADME, organism-based; parameters: dose 10 mg/kg, route intraperitoneal; conditions: in vivo
# Summary of the method: (§4)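 Male CD-1 (Crl.) mice, 22-24 g, single 10 mg/kg ip bolus of parent drug in cremophor/DMSO/saline (20/5/75, v/v; 2 mg/mL, 5 mL/kg). Blood sampled at 0, 5, 15, 30 min, 1, 1.5, 2, 4, 6, 9, 24, 27 h, three mice per time point. Plasma extracted with acetonitrile, analysed by LC-MS/MS. Parameters calculated from mean plasma concentrations.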
# NCI-H23 = test: Growth inhibition of human NCI-H23 cells by SRB assay; type: functional; summary of the method: as §2
# [7] = biological target: Mitogen-activated protein kinase 10 (Homo sapiens) (UniProt P53779); test: Inhibition of human JNK3 at 10 uM by enzyme assay; summary of the method: as §1
# SNB-75 = test: Growth inhibition of human SNB75 cells by SRB assay; type: functional; summary of the method: as §3
# SF-268 = test: Growth inhibition of human SF268 cells by SRB assay; type: functional; summary of the method: as §3
# SK-OV-3 [8] = test: Induction of mitotic arrest in human SKOV3 cells assessed as increase in […] upregulation at 10 uM after 24 hrs by SDS-PAGE; type: functional, cell-based
# Summary of the method: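 SKOV-3 cells treated with vehicle (DMSO) or 10 μM for indicated times, or indicated doses for 24 h; whole-cell lysates resolved by SDS-PAGE, blotted and probed with anti-BubR1 mouse mAb; ECL detection.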
# [9] = Growth inhibition of human MKN1 cells by SRB assay; type: functional, MKN-1; summary of the method: as §2
# [10] = Tmax in CD1 mouse at 10 mg/kg, ip; type: ADME, organism-based; parameters: dose 10 mg/kg, route intraperitoneal; conditions: in vivo; summary of the method: as §4
# OVCAR-4 = test: Growth inhibition of human OVCAR4 cells by SRB assay; type: functional; summary of the method: as §2
# Rattus norvegicus = organism: Rattus norvegicus; test: Displacement of […] from benzodiazepine binding site of rat GABAA receptor at 10 uM radioligand binding assay
# Summary of the method: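 Radioligand binding screen run by contract lab under standard protocols; rat GABA_A sites; single-point inhibition at 10 μM, with IC50 determined where inhibition was significant.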
# SK-OV-3 [11] = test: Growth inhibition of human SKOV3 cells by SRB assay; type: functional; summary of the method: as §3
# [12] = biological target: Cathepsin E (Homo sapiens) (UniProt P14091); test: Inhibition of human cathepsin E at 10 uM by enzyme assay; summary of the method: as §1
# OVCAR-3 [13] = test: Growth inhibition of human OVCAR-3 cells by SRB assay; type: functional; summary of the method: as §2
# [14] = Solubility in water; type: physicochemical; conditions: buffer
# [15] = biological target: Cathepsin S (Homo sapiens) (UniProt P25774); test: Inhibition of human cathepsin S at 10 uM by enzyme assay; summary of the method: as §1
# NCI-H522 = test: Growth inhibition of human NCI-H522 cells by SRB assay; type: functional; summary of the method: as §2
# MKN-45 = test: Growth inhibition of human MKN45 cells by SRB assay; type: functional; summary of the method: as §2
# HCC 2998 = test: Growth inhibition of human HCC2998 cells by SRB assay; type: functional; summary of the method: as §2
# Pepsin A (Sus scrofa) = Pepsin A (Sus scrofa) (UniProt P00791); test: Inhibition of pig pepsin at 10 uM by enzyme assay; summary of the method: as §1
# [16] = Growth inhibition of human HBC4 cells by SRB assay; type: functional; summary of the method: as §2
# [17] = read-out: pLC50 (the source's name) (converted)
# Cathepsin E (Homo sapiens), sequence (P14091 whole entry): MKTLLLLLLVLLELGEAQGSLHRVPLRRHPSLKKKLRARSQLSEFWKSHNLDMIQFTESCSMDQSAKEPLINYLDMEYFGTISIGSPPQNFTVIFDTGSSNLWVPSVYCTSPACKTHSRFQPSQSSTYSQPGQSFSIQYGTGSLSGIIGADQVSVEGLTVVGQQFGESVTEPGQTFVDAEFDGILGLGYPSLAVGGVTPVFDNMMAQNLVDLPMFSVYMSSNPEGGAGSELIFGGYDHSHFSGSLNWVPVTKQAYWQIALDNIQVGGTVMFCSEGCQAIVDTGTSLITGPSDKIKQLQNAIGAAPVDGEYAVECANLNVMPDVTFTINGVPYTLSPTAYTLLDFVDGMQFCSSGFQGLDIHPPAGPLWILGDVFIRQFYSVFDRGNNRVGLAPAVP
# Cathepsin D (Homo sapiens), sequence (P07339 65-162 limits assumed): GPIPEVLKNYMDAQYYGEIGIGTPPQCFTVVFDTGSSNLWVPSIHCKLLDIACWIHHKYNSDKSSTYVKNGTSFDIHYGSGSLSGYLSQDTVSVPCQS
# Cathepsin D (Homo sapiens), sequence (P07339 169-412 limits assumed): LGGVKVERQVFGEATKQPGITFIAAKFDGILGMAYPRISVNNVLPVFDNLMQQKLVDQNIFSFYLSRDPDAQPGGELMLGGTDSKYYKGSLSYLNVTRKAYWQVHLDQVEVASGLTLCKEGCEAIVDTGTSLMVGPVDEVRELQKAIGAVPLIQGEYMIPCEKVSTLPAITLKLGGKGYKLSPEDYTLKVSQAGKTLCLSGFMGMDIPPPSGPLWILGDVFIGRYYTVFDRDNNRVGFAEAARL
# Pepsin A (Sus scrofa), sequence (P00791 60-385 limits assumed): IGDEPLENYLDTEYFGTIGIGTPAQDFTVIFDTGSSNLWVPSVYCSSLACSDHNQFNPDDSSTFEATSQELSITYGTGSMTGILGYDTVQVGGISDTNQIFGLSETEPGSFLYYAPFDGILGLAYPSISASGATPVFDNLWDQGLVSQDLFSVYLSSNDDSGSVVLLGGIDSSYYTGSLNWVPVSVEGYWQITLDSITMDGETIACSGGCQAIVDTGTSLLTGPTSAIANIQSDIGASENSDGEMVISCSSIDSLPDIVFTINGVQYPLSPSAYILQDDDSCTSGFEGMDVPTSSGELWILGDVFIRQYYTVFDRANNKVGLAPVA
# Mitogen-activated protein kinase 10 (Homo sapiens), sequence (P53779 whole entry): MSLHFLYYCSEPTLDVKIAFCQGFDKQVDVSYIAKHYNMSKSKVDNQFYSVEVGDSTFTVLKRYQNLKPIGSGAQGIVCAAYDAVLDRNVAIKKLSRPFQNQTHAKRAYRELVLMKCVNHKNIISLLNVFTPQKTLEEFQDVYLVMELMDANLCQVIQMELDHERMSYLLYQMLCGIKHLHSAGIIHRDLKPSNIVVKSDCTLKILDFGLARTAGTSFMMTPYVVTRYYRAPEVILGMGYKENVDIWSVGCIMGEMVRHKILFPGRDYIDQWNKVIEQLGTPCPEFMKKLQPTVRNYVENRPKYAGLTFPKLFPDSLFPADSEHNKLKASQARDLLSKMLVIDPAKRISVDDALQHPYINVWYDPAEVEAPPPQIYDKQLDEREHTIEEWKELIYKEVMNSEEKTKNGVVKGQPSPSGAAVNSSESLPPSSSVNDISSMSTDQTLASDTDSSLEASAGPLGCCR
# Cathepsin S (Homo sapiens), sequence (P25774 115-331 limits assumed): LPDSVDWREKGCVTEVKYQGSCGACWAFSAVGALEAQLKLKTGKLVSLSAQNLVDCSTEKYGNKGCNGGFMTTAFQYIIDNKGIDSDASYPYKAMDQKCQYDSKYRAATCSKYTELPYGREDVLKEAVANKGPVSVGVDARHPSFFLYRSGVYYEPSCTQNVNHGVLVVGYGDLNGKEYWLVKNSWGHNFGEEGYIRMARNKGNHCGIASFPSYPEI
compound,measurement,setting,value
O=c1cc(-c2ccccc2F)[nH]c2cc3c(cc12)OCO3,inhibition,[1],27%
same,GI50,MKN-7; MKN-7,45.7 nM
same,CC50,"MKN-7; MKN-7, read-out: pLC50 (converted)",> 100000 nM
same,TGI,"MKN-7; MKN-7, read-out: pTGI",> 100000 nM
same,GI50,NCI-H226; NCI-H226,355 nM
same,CC50,"NCI-H226; NCI-H226, read-out: pLC50 (converted)",> 100000 nM
same,TGI,"NCI-H226; NCI-H226, read-out: pTGI",> 100000 nM
same,Activity,SK-OV-3 [2],Active
same,GI50,DMS-273; DMS-273,56.2 nM
same,CC50,"DMS-273; DMS-273, read-out: pLC50 (converted)",> 100000 nM
same,TGI,"DMS-273; DMS-273, read-out: pTGI",> 100000 nM
same,Activity,SK-OV-3 [3],Active
same,Activity,OVCAR-3 [4],124%
same,GI50,OVCAR-5; OVCAR-5,813 nM
same,CC50,"OVCAR-5; OVCAR-5, read-out: pLC50 (converted)",> 100000 nM
same,TGI,"OVCAR-5; OVCAR-5, read-out: pTGI",> 100000 nM
same,GI50,U-251; U-251,69.2 nM
same,CC50,"U-251; U-251, read-out: pLC50 (converted)",> 100000 nM
same,TGI,"U-251; U-251, read-out: pTGI (converted)",18200 nM
same,GI50,MKN-74; MKN-74,162 nM
same,CC50,"MKN-74; MKN-74, read-out: pLC50 (converted)",> 100000 nM
same,TGI,"MKN-74; MKN-74, read-out: pTGI (converted)",871 nM
same,GI50,MKN-28; MKN-28,112 nM
same,CC50,"MKN-28; MKN-28, read-out: pLC50 (converted)",> 100000 nM
same,TGI,"MKN-28; MKN-28, read-out: pTGI (converted)",17800 nM
same,GI50,LOX IMVI,123 nM
same,CC50,LOX IMVI; read-out: pLC50 (converted),> 100000 nM
same,TGI,LOX IMVI; read-out: pTGI (converted),676 nM
same,GI50,[5]; HBC5,776 nM
same,CC50,"[5]; HBC5, read-out: pLC50 (converted)",> 100000 nM
same,TGI,"[5]; HBC5, read-out: pTGI",> 100000 nM
same,half-life,[6],7.3 h
same,GI50,NCI-H23; NCI-H23,1170 nM
same,CC50,"NCI-H23; NCI-H23, read-out: pLC50 (converted)",> 100000 nM
same,TGI,"NCI-H23; NCI-H23, read-out: pTGI",> 100000 nM
same,inhibition,[7],55%
same,GI50,SNB-75; SNB-75,20000 nM
same,CC50,"SNB-75; SNB-75, read-out: pLC50 (converted)",> 100000 nM
same,TGI,"SNB-75; SNB-75, read-out: pTGI",> 100000 nM
same,GI50,SF-268; SF-268,100 nM
same,CC50,"SF-268; SF-268, read-out: pLC50 (converted)",> 100000 nM
same,TGI,"SF-268; SF-268, read-out: pTGI",> 100000 nM
same,Activity,SK-OV-3 [8],Active
same,GI50,[9]; MKN-1,77.6 nM
same,CC50,"[9]; MKN-1, read-out: pLC50 (converted)",> 100000 nM
same,TGI,"[9]; MKN-1, read-out: pTGI",> 100000 nM
same,Tmax,[10],0.3 h
same,GI50,OVCAR-4,28.2 nM
same,CC50,OVCAR-4; [17],513 nM
same,TGI,OVCAR-4; read-out: pTGI (converted),64.6 nM
same,inhibition,Rattus norvegicus,83%
same,GI50,SK-OV-3 [11],85.1 nM
same,CC50,SK-OV-3 [11]; [17],63100 nM
same,TGI,SK-OV-3 [11]; read-out: pTGI (converted),501 nM
same,inhibition,[12],12%
same,GI50,OVCAR-3 [13]; OVCAR-3,7080 nM
same,CC50,"OVCAR-3 [13]; OVCAR-3, read-out: pLC50 (converted)",> 100000 nM
same,TGI,"OVCAR-3 [13]; OVCAR-3, read-out: pTGI",> 100000 nM
same,solubility,[14],0.013 µg/mL
same,inhibition,[15],1%
same,GI50,NCI-H522; NCI-H522,60.3 nM
same,CC50,"NCI-H522; NCI-H522, read-out: pLC50 (converted)",> 100000 nM
same,TGI,"NCI-H522; NCI-H522, read-out: pTGI (converted)",562 nM
same,GI50,MKN-45; MKN-45,57.5 nM
same,CC50,"MKN-45; MKN-45, read-out: pLC50 (converted)",> 100000 nM
same,TGI,"MKN-45; MKN-45, read-out: pTGI",> 100000 nM
same,GI50,HCC 2998; HCC 2998,129 nM
same,CC50,"HCC 2998; HCC 2998, read-out: pLC50 (converted)",> 100000 nM
same,TGI,"HCC 2998; HCC 2998, read-out: pTGI (converted)",1260 nM
same,inhibition,Pepsin A (Sus scrofa),85%
same,GI50,[16]; HBC4,347 nM
same,CC50,"[16]; HBC4, read-out: pLC50 (converted)",> 100000 nM
same,TGI,"[16]; HBC4, read-out: pTGI",> 100000 nM

# — ChEMBL document CHEMBL1154907, “Synthesis and preclinical evaluations of 2-(2-fluorophenyl)-6,7-methylenedioxyquinolin-4-one monosodium phosphate (CHM-1-P-Na) as a potent antitumor agent” (J Med Chem, 2010)
